Published values collected from several papers.
Each line is one published result; the experiments were not run side by side.
Cnr2: Cannabinoid receptor 2 (Cnr2, Mus musculus, UniProt P47936)
G protein-coupled receptor 88: G protein-coupled receptor 88 (Homo sapiens, UniProt Q9GZN0)
CDK13: Cyclin-dependent kinase 13 (CDK13, Homo sapiens, UniProt Q14004)

SMILES	target	assay	system	conditions	measurement	result
CCOC(=O)C(CC)(CCCSCCOCCOCCNc1ccc([N+](=O)[O-])c2nonc12)NC(=O)c1ccc(C2CC2)c(Cc2ccc(F)cc2)n1 (racemic)	Cnr2	cAMP, agonist	–	–	Emax	123%
CCCCOc1ccc([C@@H](CO)C(=O)N[C@H](C)c2ccccc2)cc1	G protein-coupled receptor 88	cAMP, agonist, TR-FRET	CHO	–	Emax	100%
Cc1nc2c(=O)n(C)c(=O)nc-2n(C)n1	Protein disulfide-isomerase (P4HB, Homo sapiens, UniProt P07237)	thermal stability, DSF	–	10 µM	ΔTm	-2.94 °C
COc1ncccc1-c1cnn2ccc(N3CCN(C(=O)OC(C)C)CC3)nc12	Platelet-derived growth factor receptor alpha (PDGFRA, Homo sapiens, UniProt P16234)	binding, competition with immobilised ligand	–	1 µM	remaining binding	100%
Cn1cc(-c2cc(F)cc(N3CCn4c(cc5c4CCCC5)C3=O)c2CO)cc(Nc2ccc(N3CCN(C4COC4)CC3)cn2)c1=O	5'-AMP-activated protein kinase catalytic subunit alpha-1 (PRKAA1, Homo sapiens, UniProt Q13131)	enzyme activity, inhibitor	–	0.1 µM	inhibition	0%
Nc1ncc(-c2nc(N3CCOCC3)nc(N3CCOCC3)n2)c(C(F)F)n1	Mitogen-activated protein kinase kinase kinase kinase 5 (MAP4K5, Homo sapiens, UniProt Q9Y4K4)	binding, competition with immobilised ligand	–	10 µM	remaining binding	100%
CCOC(=O)C(CC)(CCCSCCOCCOCCOCCOCCNC(=O)OC(C)(C)C)NC(=O)c1ccc(C2CC2)c(Cc2ccc(F)cc2)n1 (stereo not drawn)	Cnr2	cAMP, agonist	–	–	Emax	84%
CCCc1ccc(-c2ccc([C@@H](CO)C(=O)N[C@H](C)c3ccccc3)cc2)cc1	G protein-coupled receptor 88	cAMP, agonist, TR-FRET	–	–	Emax	96%
C#Cc1n[nH]c2c(-c3cn([C@@H](C)c4ccccn4)c(=O)[nH]c3=O)cc(F)cc12	Ephrin type-B receptor 1 (EPHB1, Homo sapiens, UniProt P54762)	enzyme activity, inhibitor	–	0.1 µM	inhibition	1.8%
CCC[C@H](C)COc1ccc([C@@H](CO)C(=O)N[C@H](C)c2ccccc2)cc1	G protein-coupled receptor 88	cAMP, agonist, TR-FRET	CHO	–	Emax	97%
CC[C@H](NC(=O)OCc1ccccc1)C(=O)N[C@H](C(=O)N[C@@H](CC(C)C)C(=O)N(C)N(C#N)CCC(N)=O)C(C)(C)C	Procathepsin L (CTSL, Homo sapiens, UniProt P07711)	enzyme activity, inhibitor	–	–	kon	17300 M⁻¹ s⁻¹
CC[C@@H](C)COc1ccc([C@@H](CO)C(=O)N[C@H](C)c2ccccc2)cc1	G protein-coupled receptor 88	cAMP, agonist, TR-FRET	–	–	Emax	96%
Cc1nn(C)cc1-c1nc2c(N3CCN(Cc4ccc(Cl)cc4)CC3)c(Cl)cnc2[nH]1	CDK13	binding, competition with immobilised ligand	–	1 µM	remaining binding	77%
CCN1CCN(Cc2ccc(C(=O)Nc3ccc(C)c(Oc4ccc5c(c4)CC(=O)N5)c3)cc2C(F)(F)F)CC1	CDK13	binding, competition with immobilised ligand	–	1 µM	remaining binding	100%
Cn1cc(-c2cccc(N3CCc4c(sc5c4CC(C)(C)C5)C3=O)c2CO)cc(Nc2ccncn2)c1=O	Sphingosine kinase 2 (SPHK2, Homo sapiens, UniProt Q9NRA0)	enzyme activity, inhibitor	–	1 µM	inhibition	-1%
